Active and inactive are the calls of the source. The rule behind the calls is not given here.
Key:
[1] = tested on: HeLa; test: Cytotoxicity against human HeLa cells assessed as reduction in cell viability by measuring ethidium homodimer-1 uptake up to 150 uM preincubated for 10 mins followed by ethidium homodimer-1 addition measured after 10 mins by fluorescence assay; assay type: cell-based
How it was run: (§1)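 Live/dead cell viability assay in HeLa cells. Maximum death was set by treating cells 10 min with 0.1% Triton-X, then 10 min with 0.4 μM ethidium homodimer-1. Fluorescence was read on a plate reader.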

[2] = tested on: HeLa; test: Inhibition of TEAD (unknown origin) expressed in human HeLa cells up to 150 uM after 6 hrs by nanoluciferase reporter gene assay; assay type: cell-based
How it was run: (§2)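 HeLa cells stably transduced with a lentiviral 8×TEAD-element secreted nanoluciferase reporter were seeded at 2 × 10^4 cells/well and grown 48 h. They were washed and treated with compound for 2 h, washed again and re-treated for 4 h. Secreted nanoluciferase in the conditioned medium was assayed with NanoGlo; n = 3.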

[3] = tested on: HeLa; test: Cytotoxicity against human HeLa cells assessed as reduction in cell viability by measuring ethidium homodimer-1 uptake at 100 uM preincubated for 10 mins followed by ethidium homodimer-1 addition measured after 10 mins by fluorescence assay; assay type: cell-based; how it was run: as §1
[4] = tested on: HeLa; test: Inhibition of TEAD (unknown origin) expressed in human HeLa cells at 100 uM after 6 hrs by nanoluciferase reporter gene assay relative to control; assay type: cell-based; how it was run: as §2
[5] = target: T1, Transcriptional enhancer factor TEF-1 (Homo sapiens, UniProt P28347); test: (§3) Inhibition of GFP-tagged YAP1 (unknown origin) interaction with myc-tagged human TEAD1 expressed in human HeLa cells by measuring GFP-Trap at 200 uM incubated for 30 mins with myc-tagged human TEAD1 lysate followed by GFP-tagged YAP1 lysate addition measured after 30 mins by Western blot based immunoprecipitation assay; assay type: cell-based
How it was run: (§4)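 Myc-TEAD1 and GFP-YAP1 were expressed separately in transfected HeLa cells, and pooled cytosolic plus nuclear extracts were prepared. The myc-TEAD extract was incubated 30 min on ice with 200 μM compound, then an equal volume of GFP-YAP lysate was added for another 30 min. Complexes were pulled down with GFP-Trap or Myc-Trap beads and quantified by Western blot; n = 3.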

[6] = tested on: HeLa; test: Inhibition of TEAD in human HeLa cells assessed as reduction in CCN1 m-RNA expression incubated for 2 hrs followed by compound wash out and re-treatment for 4 hrs by NanoGlo assay; assay type: cell-based
[7] = tested on: HeLa; test: Inhibition of TNT1 m-RNA expression in human HeLa cells up to 80 uM incubated for 2 hrs followed by compound wash out and re-treatment for 4 hrs by NanoGlo assay; assay type: functional, cell-based
[8] = tested on: HeLa; test: Inhibition of TEAD in human HeLa cells assessed as reduction in CTGF m-RNA expression incubated for 2 hrs followed by compound wash out and re-treatment for 4 hrs by NanoGlo assay; assay type: cell-based
[9] = tested on: HeLa; test: Cytotoxicity against human HeLa cells assessed as reduction in cell viability by measuring ethidium homodimer-1 uptake at 60 uM preincubated for 10 mins followed by ethidium homodimer-1 addition measured after 10 mins by fluorescence assay; assay type: cell-based; how it was run: as §1
[10] = target: T1, Transcriptional enhancer factor TEF-1; test: Inhibition of human HEK293 cell lysate derived YAP interaction with recombinant GST-tagged human TEAD1 (194 to 411 residues) expressed in Escherichia coli soluBL21 at 200 uM after 18 hrs by Western blot analysis; assay type: subcellular
How it was run: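 GST–TEAD1 (about 5 μg) immobilized on glutathione resin beads, incubated with HEK293 whole-cell lysate containing endogenous YAP at 4 °C for 18 h. Resin washed; bound proteins eluted by boiling in Laemmli buffer. YAP and GST quantified by Western blot (anti-YAP, anti-GST); n = 2.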

[11] = tested on: HeLa; test: Inhibition of 36B4 m-RNA expression in human HeLa cells up to 80 uM incubated for 2 hrs followed by compound wash out and re-treatment for 4 hrs by NanoGlo assay; assay type: functional, cell-based
[12] = tested on: HeLa; test: Antiproliferative activity against human HeLa cells assessed as reduction in EdU incorporation after 24 hrs by Hoechst 33342 staining-based fluorescence assay; assay type: functional, cell-based
How it was run: (§5)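 Click-iT EdU assay. Cells were treated with compound for 24 h total, with 10 μM EdU present for the final labeling period. Cells were then fixed in 4% formaldehyde, stained for EdU and counterstained with Hoechst 33342 for 20 min. EdU-positive nuclei were counted in at least three fields per well; n = 4.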

[13] = target: T1, Transcriptional enhancer factor TEF-1; test: Inhibition of NL-tagged YAP (unknown origin) interaction with myc-tagged human TEAD1 preincubated for 1 hr followed by NL-tagged YAP addition by NanoGlo assay
How it was run: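 Myc-TEAD1 from transfected HeLa lysate was captured with anti-myc antibody on protein-G-coated 96-well plates. Wells were pretreated with compound in PBS for 1 h at 4 °C, then co-incubated with lysate from HeLa cells expressing YAP–nanoluciferase. After four PBS washes, bound YAP–NL was read with NanoGlo.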

[14] = species on record: Rattus norvegicus; test: Inhibition of TEAD in rat VSMC assessed as reduction in CTGF m-RNA expression incubated for 2 hrs followed by compound wash out and re-treatment for 4 hrs by NanoGlo assay
[15] = tested on: VSMC; test: Antiproliferative activity against rat VSMC assessed as reduction in EdU incorporation after 24 hrs by Hoechst 33342 staining-based fluorescence assay; assay type: functional, cell-based; how it was run: as §5
[16] = tested on: VSMC; test: Antimigratory activity in rat VSMC incubated for overnight followed by media replacement and measured every hour for 24 hrs by phase contrast microscopic analysis; assay type: functional, cell-based
How it was run: (§6)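 IncuCyte real-time scratch wound assay. Cells were seeded in 96-well plates and grown 36 h, then pretreated overnight with compound. Wells were scratched and the medium was replaced with compound-containing medium. Phase-contrast images of the wound were taken hourly for 24 h and relative wound confluence was calculated; n = 4.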

[17] = Inhibition of TEAD (unknown origin) expressed in human HeLa cells after 6 hrs by nanoluciferase reporter gene assay; assay type: cell-based; how it was run: as §2
[18] = tested on: VSMC; test: Inhibition of 36B4 m-RNA expression in rat VSMC up to 80 uM incubated for 2 hrs followed by compound wash out and re-treatment for 4 hrs by NanoGlo assay; assay type: functional, cell-based
[19] = tested on: VSMC; test: Inhibition of TNT1 m-RNA expression in rat VSMC up to 80 uM incubated for 2 hrs followed by compound wash out and re-treatment for 4 hrs by NanoGlo assay; assay type: functional, cell-based
[20] = species on record: Rattus norvegicus; test: Inhibition of TEAD in rat VSMC assessed as reduction in CCN1 m-RNA expression incubated for 2 hrs followed by compound wash out and re-treatment for 4 hrs by NanoGlo assay
[21] = target: T1, Transcriptional enhancer factor TEF-1; test: as §3, with “myc-TRAP” for “GFP-Trap”; assay type: cell-based; how it was run: as §4
[22] = tested on: HeLa; test: Antimigratory activity in human HeLa cells incubated for overnight followed by media replacement and measured every hour for 24 hrs by phase contrast microscopic analysis; assay type: functional, cell-based; how it was run: as §6

T1 sequence (P28347 whole entry): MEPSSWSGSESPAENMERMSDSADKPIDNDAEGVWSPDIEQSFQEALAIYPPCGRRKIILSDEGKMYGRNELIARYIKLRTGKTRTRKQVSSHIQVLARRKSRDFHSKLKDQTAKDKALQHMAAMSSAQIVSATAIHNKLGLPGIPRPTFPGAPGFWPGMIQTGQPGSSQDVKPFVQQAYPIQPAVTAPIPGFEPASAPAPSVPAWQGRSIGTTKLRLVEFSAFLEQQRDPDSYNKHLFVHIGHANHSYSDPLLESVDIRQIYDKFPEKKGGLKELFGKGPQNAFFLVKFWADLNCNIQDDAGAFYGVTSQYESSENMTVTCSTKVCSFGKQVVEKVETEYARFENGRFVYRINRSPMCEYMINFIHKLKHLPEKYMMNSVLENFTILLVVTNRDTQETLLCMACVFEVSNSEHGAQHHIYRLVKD

SMILES: OCC(O)CN1CCNCC1 (stereo not given)
- Activity [1]: Non-Toxic
- inhibition [2]: inactive

SMILES: COc1ccc2nc(NC3=NCN(Cc4ccco4)CN3)nc(C)c2c1
- Activity [3]: Non-Toxic
- inhibition [4]: > 60%

SMILES: O=C(NCCn1ncc2c(N3CCN(c4ncccn4)CC3)ncnc21)C12CC3CC(CC(C3)C1)C2
- Activity [3]: Non-Toxic
- inhibition [4]: > 60%

SMILES: CCc1nc(C)nc(Oc2ccc(OCCOc3ccc(C)cc3C)nn2)n1
- Activity [3]: Non-Toxic
- inhibition [4]: > 60%

SMILES: O=C(O)c1ccco1
- Activity [1]: Non-Toxic
- inhibition [2]: inactive

SMILES: Cc1ccc2c(c1)c1c3n2CCN(C[C@H](O)CN2CCN(C(=O)c4ccco4)CC2)[C@@H]3CCC1
- inhibition [5]: Active
- inhibition [6]: Dose-dependent effect
- Activity [3]: Non-Toxic
- inhibition [7]: inactive
- inhibition [8]: Dose-dependent effect
- Activity [9]: Non-Toxic
- inhibition [10]: Active
- inhibition [11]: inactive
- Activity [12]: Dose-dependent effect
- inhibition [4]: > 60%
- inhibition [13]: Dose-dependent effect
- inhibition [14]: Dose-dependent effect
- Activity [15]: Dose-dependent effect
- Activity [16]: Dose-dependent effect
- IC50 [17]: 110 µM
- inhibition [18]: inactive
- inhibition [19]: inactive
- inhibition [20]: Dose-dependent effect
- inhibition [21]: Active
- Activity [22]: Dose-dependent effect

Source: ChEMBL document CHEMBL4422642, “Antiproliferative and Antimigratory Effects of a Novel YAP-TEAD Interaction Inhibitor Identified Using in Silico Molecular Docking” (J Med Chem, 2019)
